{
  "source": "ChEMBL document CHEMBL4680093",
  "about": "(J Med Chem, 2016)",
  "key": {"[1]": {"system": "Mus musculus", "assay": "In-vivo inhibition of 11beta-HSD1 activity in C57BL/6 mouse epididymal fat assessed as reduction in cortisone to-cortisol conversion at 3 to 30 mg/kg, po measured after 2 to 6 hrs by ELISA", "type": "functional, organism-based", "conditions": "Epididymal fat pad, dose 3-30 mg/kg, time 2-6 hrs", "method_in_brief": "(§1)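 Male C57BL/6 mice dosed orally once at 3, 10 or 30 mg/kg in sterile water containing 0.5% methylcellulose and 1% Tween80, then sacrificed at 2 or 6 h. Liver and epididymal fat pads incubated ex vivo in culture medium containing cortisone. Cortisol formed was measured by ELISA and reported as % inhibition versus vehicle.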"}, "[2]": {"assay": "In-vivo inhibition of 11beta-HSD1 activity in C57BL/6 mouse epididymal fat assessed as reduction in cortisone to-cortisol conversion at 3 mg/kg, po measured after 2 hrs by ELISA", "type": "functional", "conditions": "C57BL/6, Epididymal fat pad", "method_in_brief": "as §1"}, "[3]": {"assay": "In-vivo inhibition of 11beta-HSD1 activity in C57BL/6 mouse liver assessed as reduction in cortisone to-cortisol conversion at 10 mg/kg, po measured after 6 hrs by ELISA", "type": "functional", "conditions": "C57BL/6, Liver", "method_in_brief": "as §1"}, "[4]": {"assay": "Unbound drug level in mouse plasma at 10 mg/kg, po measured after 2 hrs post dose", "type": "ADME, organism-based", "conditions": "in vivo"}, "[5]": {"assay": "In-vivo inhibition of 11beta-HSD1 activity in C57BL/6 mouse epididymal fat assessed as reduction in cortisone to-cortisol conversion at 10 mg/kg, po measured after 2 hrs by ELISA", "type": "functional", "conditions": "C57BL/6, Epididymal fat pad", "method_in_brief": "as §1"}, "[6]": {"target": "Cytochrome P450 2D6 (Homo sapiens, UniProt P10635)", "sequence (P10635 whole entry)": "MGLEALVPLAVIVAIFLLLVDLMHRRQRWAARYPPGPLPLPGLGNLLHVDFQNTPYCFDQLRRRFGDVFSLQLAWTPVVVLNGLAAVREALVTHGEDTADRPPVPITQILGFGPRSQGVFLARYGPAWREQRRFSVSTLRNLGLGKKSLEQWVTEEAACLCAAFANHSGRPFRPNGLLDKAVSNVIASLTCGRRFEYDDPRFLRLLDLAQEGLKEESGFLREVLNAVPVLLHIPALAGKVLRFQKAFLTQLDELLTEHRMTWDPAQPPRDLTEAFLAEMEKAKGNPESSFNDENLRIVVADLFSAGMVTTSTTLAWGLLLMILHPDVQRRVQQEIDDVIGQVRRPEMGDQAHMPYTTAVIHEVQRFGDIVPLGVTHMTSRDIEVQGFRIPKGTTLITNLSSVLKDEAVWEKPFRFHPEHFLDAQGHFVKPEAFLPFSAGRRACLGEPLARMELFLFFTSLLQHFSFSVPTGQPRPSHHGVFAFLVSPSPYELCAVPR", "assay": "Inhibition of CYP2D6 in pooled human liver microsomes using dextromethorphan as substrate in presence of NADPH incubated for 10 mins by LC-MS/MS analysis"}, "[7]": {"target": "T1, Nuclear receptor subfamily 1 group I member 2 (Homo sapiens, UniProt O75469)", "T1 sequence (O75469 whole entry)": "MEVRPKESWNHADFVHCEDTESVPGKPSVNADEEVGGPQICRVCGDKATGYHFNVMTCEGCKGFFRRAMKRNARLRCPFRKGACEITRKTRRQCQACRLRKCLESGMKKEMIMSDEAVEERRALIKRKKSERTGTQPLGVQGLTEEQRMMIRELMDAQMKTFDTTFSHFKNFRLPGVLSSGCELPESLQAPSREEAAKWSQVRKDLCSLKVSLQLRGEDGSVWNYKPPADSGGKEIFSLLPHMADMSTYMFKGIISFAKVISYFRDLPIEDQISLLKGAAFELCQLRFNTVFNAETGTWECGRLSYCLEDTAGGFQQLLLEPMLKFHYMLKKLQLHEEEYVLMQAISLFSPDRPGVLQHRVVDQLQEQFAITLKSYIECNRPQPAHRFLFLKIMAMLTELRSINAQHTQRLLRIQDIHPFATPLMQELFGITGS", "assay": "Activation of PXR (unknown origin) at 10 uM relative to rifampicin", "type": "ADME"}, "[8]": {"target": "11-beta-hydroxysteroid dehydrogenase 1 (Mus musculus, UniProt P50172)", "sequence (P50172 whole entry)": "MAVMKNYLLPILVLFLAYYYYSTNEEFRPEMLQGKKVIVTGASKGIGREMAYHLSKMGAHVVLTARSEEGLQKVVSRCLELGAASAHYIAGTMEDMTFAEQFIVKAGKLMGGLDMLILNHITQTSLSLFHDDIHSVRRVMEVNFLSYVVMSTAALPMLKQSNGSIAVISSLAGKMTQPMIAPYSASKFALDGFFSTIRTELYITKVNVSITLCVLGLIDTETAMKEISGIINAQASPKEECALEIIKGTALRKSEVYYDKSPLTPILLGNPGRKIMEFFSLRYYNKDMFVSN", "assay": "Inhibition of mouse 11beta-HSD1 expressed in microsomes", "parameters": "species or system Microsome", "method_in_brief": "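HEK293 cell lysates (microsomal fractions) overexpressing human or mouse 11β-HSD1 were incubated with cortisone, a range of inhibitor concentrations and an NADPH regenerating system in sodium phosphate buffer at 37°C for 1 h. Cortisol in the supernatant was quantified by ELISA. Percent inhibition was fitted to a sigmoidal dose-response curve to give IC50.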"}, "[9]": {"target": "T2, 11-beta-hydroxysteroid dehydrogenase type 2 (Homo sapiens) (UniProt P80365)", "T2 sequence (whole entry)": "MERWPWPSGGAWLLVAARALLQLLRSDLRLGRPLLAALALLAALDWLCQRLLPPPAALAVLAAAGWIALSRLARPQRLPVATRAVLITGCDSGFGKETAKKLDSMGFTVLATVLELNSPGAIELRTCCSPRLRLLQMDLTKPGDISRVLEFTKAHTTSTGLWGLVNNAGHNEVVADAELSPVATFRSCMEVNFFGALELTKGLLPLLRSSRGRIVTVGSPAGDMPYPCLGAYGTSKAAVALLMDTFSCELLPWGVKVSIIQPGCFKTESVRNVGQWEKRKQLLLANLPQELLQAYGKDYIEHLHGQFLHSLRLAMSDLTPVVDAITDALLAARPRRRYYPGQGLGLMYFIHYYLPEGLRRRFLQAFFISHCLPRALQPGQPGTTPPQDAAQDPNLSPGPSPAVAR", "assay": "Inhibition of human 11beta-HSD2 expressed in microsomes at 10 uM relative to control", "conditions": "Microsome"}, "[10]": {"assay": "Clearance in rat at 1 mg/kg, iv", "type": "ADME, organism-based", "conditions": "in vivo"}, "[11]": {"assay": "Half life in rat at 1 mg/kg, iv", "type": "ADME, organism-based", "conditions": "in vivo"}, "[12]": {"assay": "AUC in mouse at 1 mg/kg, iv", "type": "ADME, organism-based", "parameters": "dose 1 mg/kg", "conditions": "in vivo"}, "[13]": {"assay": "Tmax in dog at 4 mg/kg, po", "type": "ADME, organism-based, Canis lupus familiaris", "conditions": "in vivo", "method_in_brief": "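Single-dose PK study. The iv dose was given in 10% hydroxypropyl-β-cyclodextrin and the oral dose in 0.5% methylcellulose/1% Tween80. Mouse and rat received 1 mg/kg iv and 5 mg/kg po. Dog received 0.5 mg/kg iv and 4 mg/kg po. CL, Vss, t1/2, AUC, Cmax, tmax and F were derived.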"}, "[14]": {"assay": "AUC in dog at 4 mg/kg, po", "type": "ADME, organism-based, Canis lupus familiaris", "parameters": "dose 4 mg/kg", "conditions": "in vivo"}, "[15]": {"assay": "Drug level in mouse adipose tissue at 10 mg/kg, po measured after 2 hrs post dose", "type": "ADME, organism-based", "conditions": "in vivo", "method_in_brief": "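C57BL/6 mice given a single oral 10 mg/kg dose in 0.5% methylcellulose plus 1% Tween80. Sacrifice at 2 h post-dose, with collection of brain, liver, adipose and plasma. Compound concentration expressed as nmol/g, along with tissue/plasma ratio.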"}, "[16]": {"system": "Mus musculus", "assay": "In-vivo inhibition of 11beta-HSD1 activity in C57BL/6 mouse liver assessed as reduction in cortisone to-cortisol conversion at 3 to 30 mg/kg, po measured after 2 to 6 hrs by ELISA", "type": "functional, organism-based", "conditions": "dose 3-30 mg/kg, time 2-6 hrs", "method_in_brief": "as §1"}, "[17]": {"assay": "Genotoxicity in Salmonella typhimurium by reverse mutation assay", "type": "toxicity", "conditions": "salmonella enterica subsp. enterica serovar typhimurium"}, "[18]": {"assay": "Toxicity in female mouse during 4-week repeated once daily oral-dose toxicity study", "conditions": "in vivo, time 4 weeks", "method_in_brief": "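Mice of both sexes were dosed orally once daily for 4 weeks at 40, 100, 250 and 625 mg/kg. Toxicity was assessed and the NOAEL determined.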"}, "[19]": {"system": "Mus musculus", "assay": "Improvement in lipid profile in C57BL/6-Lep^ob (ob/ob) mouse assessed as LDL cholesterol level at 20 mg/kg, po dosed once daily for 25 days co-treated with 300 mg/kg. po QD for 25 days metformin (reference value: 30.3 +/- 0.8 mg/dl)", "conditions": "time 25 day"}},
  "data": [
    {"smiles": "C[C@@H]1CN(c2ccc(S(C)(=O)=O)cc2F)CCN1c1nccc(C(=O)NC2C3CC4CC2CC(O)(C4)C3)n1", "note": "(some centres undefined)", "values": [
      {"measurement": "inhibition", "setting": "[1]", "result": "Dose-dependent effect"},
      {"measurement": "inhibition in vivo at 3 mg/kg", "setting": "[2]", "result": 86, "unit": "%"},
      {"measurement": "inhibition in vivo at 10 mg/kg", "setting": "[3]", "result": 87, "unit": "%"},
      {"measurement": "Cp(f)", "setting": "[4]", "result": 100, "unit": "nM"},
      {"measurement": "inhibition in vivo at 10 mg/kg", "setting": "[5]", "result": 88, "unit": "%"},
      {"measurement": "IC50", "setting": "[6]", "result": "> 10000", "unit": "nM"},
      {"measurement": "Activity", "setting": "[7]", "result": 0, "unit": "%"},
      {"measurement": "IC50", "setting": "[8]", "result": 1.6, "unit": "nM"},
      {"measurement": "inhibition", "setting": "[9]", "result": 17, "unit": "%"},
      {"measurement": "clearance", "setting": "[10]", "result": 15.5, "unit": "mL/min/kg"},
      {"measurement": "half-life", "setting": "[11]", "result": 1.8, "unit": "h"},
      {"measurement": "AUC", "setting": "[12]", "result": 2350, "unit": "ng·h/mL"},
      {"measurement": "Tmax", "setting": "[13]", "result": 2.1, "unit": "h"},
      {"measurement": "AUC", "setting": "[14]", "result": 11500, "unit": "ng·h/mL"},
      {"measurement": "Drug uptake", "setting": "[15]", "result": 6.64, "unit": "nmol/g"},
      {"measurement": "inhibition", "setting": "[16]", "result": "Dose-dependent effect"},
      {"measurement": "Activity", "setting": "[17]", "result": "Non-Toxic"},
      {"measurement": "NOAEL at 672 h", "setting": "[18]", "result": 625, "unit": "mg/kg"},
      {"measurement": "Activity", "setting": "[19]", "result": 17.2, "unit": "mg/dL"}
    ]}
  ]
}
